Laboratory results taken from PubChem BioAssay AID493046 (Johns Hopkins Ion Channel Center, 2011).

Target: Potassium voltage-gated channel subfamily KQT member 5 (Homo sapiens) (UniProt Q9NR82)
Assay: KCNQ5 channel potentiation by KCNQ2 openers, dose response, selectivity assay for KCNQ2 activator project, cell-based, thallium flux (AID 493046)
Settings: CHO-K1 transfected KCNQ5, FluxOR thallium flux fluorescence; series mostly up to 30 µM; potentiation: at the top concentration;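 active = KCNQ5 potassium channel activity raised or lowered at any tested dose, with a dose response curve obtained; inactive = no effect at any dose, or no curve obtained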
In short: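 System: CHO-K1 cells transiently transfected with human KCNQ5 channel. Incubation: transfection 24 h before, dye 90 min, compound 20 min, room temperature. Detection: kinetic fluorescence of thallium flux with FluxOR dye. Read-out basis: Peak-to-minimum fluorescence over baseline, percent change versus vehicle. Benchmarks: vehicle controls as normalization reference.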

Potassium voltage-gated channel subfamily KQT member 5 (Homo sapiens), sequence (Q9NR82 whole entry, looked up): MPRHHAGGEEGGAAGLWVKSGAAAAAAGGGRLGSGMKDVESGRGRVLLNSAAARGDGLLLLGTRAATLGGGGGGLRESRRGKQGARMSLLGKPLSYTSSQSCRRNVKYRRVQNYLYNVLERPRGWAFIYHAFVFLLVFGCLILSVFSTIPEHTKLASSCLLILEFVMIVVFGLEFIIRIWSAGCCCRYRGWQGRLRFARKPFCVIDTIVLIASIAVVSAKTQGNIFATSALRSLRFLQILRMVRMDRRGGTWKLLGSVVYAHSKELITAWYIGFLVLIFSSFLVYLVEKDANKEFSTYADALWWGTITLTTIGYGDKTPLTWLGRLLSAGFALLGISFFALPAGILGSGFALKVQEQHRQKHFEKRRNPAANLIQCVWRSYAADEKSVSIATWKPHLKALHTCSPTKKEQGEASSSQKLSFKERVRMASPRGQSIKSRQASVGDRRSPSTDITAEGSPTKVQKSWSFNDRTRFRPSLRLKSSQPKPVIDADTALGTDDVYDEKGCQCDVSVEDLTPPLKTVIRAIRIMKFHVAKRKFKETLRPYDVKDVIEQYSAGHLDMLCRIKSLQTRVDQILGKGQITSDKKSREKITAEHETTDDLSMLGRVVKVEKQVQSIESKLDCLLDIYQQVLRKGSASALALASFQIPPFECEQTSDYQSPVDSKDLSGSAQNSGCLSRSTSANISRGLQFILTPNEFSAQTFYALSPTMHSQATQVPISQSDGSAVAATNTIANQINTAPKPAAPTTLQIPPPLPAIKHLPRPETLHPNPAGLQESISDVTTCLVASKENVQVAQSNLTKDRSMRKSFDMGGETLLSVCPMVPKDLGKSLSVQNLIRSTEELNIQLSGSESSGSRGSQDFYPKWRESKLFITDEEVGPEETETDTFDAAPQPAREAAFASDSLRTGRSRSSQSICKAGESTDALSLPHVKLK

potentiation, inactive:
Cc1cc(C)c(NC(=O)CC(C)(C)C)c(Cl)c1 -7.36, CCCCC(=O)Nc1c(C)cc(C)cc1Cl -9.95, Cc1cc(C)c(NC(=O)C2CC3CCC2C3)c(C)c1 (stereo not given) -12.5, Cc1ccc(C)c(NC(=O)C2CC3CCC2C3)c1 (stereo not given) 2.92, Cc1cccc(C)c1NC(=O)C1CC2CCC1C2 (stereo not given) -7.45
